Assay type in all cases: functional
The species entered for assay [1] is Rattus norvegicus. The assay can be described thus: Ratio of the concentration increasing time to contracture by 25% (EC25) in rat heart and concentration showing vasorelaxant potency (IC50) in rat aorta. In short, it runs like this: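 Cardiac selectivity index: the ratio of vasorelaxant potency (IC50 for relaxing methoxamine-contracted rat aorta) to anti-ischemic potency (EC25 for increasing time to contracture in globally ischemic isolated perfused rat hearts).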

The species named for assay [2] is Rattus norvegicus. The assay can be described thus: Concentration necessary for increase in time to contracture by 25% in the globally ischemic rat hearts. Summed up:
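Isolated rat hearts, perfused and then made globally ischemic. The EC25 is the concentration giving a 25% increase in time to onset of contracture. Time to contracture is the time during total global ischemia for end-diastolic pressure to rise 5 mmHg above baseline.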

Assay [3] is filed under the species Rattus norvegicus. The assay can be described thus: Tested for the vasorelaxant potency in methoxamine contracted rat aorta. Summed up: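 Rat aortic tissue contracted with methoxamine. The IC50 is the concentration producing relaxation.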
For assay [4], the species on record is Rattus norvegicus. The assay can be described thus: Concentration necessary for increase in time to contracture at a concentration of 10 uM in ischemic rat hearts.

A value given as a limit tells only on which side of the number the result lay.

For orientation: EC25 means the concentration at which the effect reaches the 25% level. Low values mean an effect from little substance, high ones a need for much substance. Usually IC50 stands for the concentration that inhibits the measured activity by half. Low readings indicate inhibition by little substance, high ones a need for much substance. For the molecule `CC1(C)Oc2ccc(C#N)cc2[C@@H](N2CCN(c3ccccc3)C2=O)[C@@H]1O`, the Ratio in the assay filed under Rattus norvegicus [1] is on record as 0.42. In the assay filed under Rattus norvegicus [2], this molecule came in with an EC25 of 10 µM. The molecule further came in with an IC50 in the assay listed under Rattus norvegicus [3] of 23.7 µM.

With `CC1(C)Oc2ccc(C#N)cc2[C@@H](/N=C(\NC#N)Nc2ccccc2)[C@@H]1O` (stereo in doubt; 3), the Ratio in the assay filed under Rattus norvegicus [1] was determined as 7.9. The molecule further returned an EC25 in the assay filed under Rattus norvegicus [2] of 11 µM.

Regarding `CC1(C)Oc2ccc(C#N)cc2[C@@H](/N=C(\NC#N)Nc2ccc([N+](=O)[O-])cc2)[C@@H]1O`, in the assay listed under Rattus norvegicus [1], the Ratio is 20.6. In addition, the EC25 in the assay listed under Rattus norvegicus [2] is 6.2 µM. Also, half-maximal inhibition in the assay listed under Rattus norvegicus [3] (IC50) required 0.3 µM.

Consider `CC1(C)Oc2ccc(C#N)cc2[C@@H](/N=C(\NC#N)Sc2ccccc2)[C@@H]1O`, for which the EC25 in the assay listed under Rattus norvegicus [2] was greater than 30 µM. In addition, the IC50 in the assay filed under Rattus norvegicus [3] turned out to be 4.9 µM.

For `CC1(C)Oc2ccc(C#N)cc2[C@@H](NC(=O)Nc2ccncc2)[C@@H]1O`, in the assay listed under Rattus norvegicus [2], the Increase is recorded as 1%. For the same molecule, in the assay filed under Rattus norvegicus [3], the IC50 was 8.5 µM.

With `CC1(C)Oc2ccc(C#N)cc2[C@@H](/N=C(\NC#N)Nc2cccc(C(F)(F)F)c2)[C@@H]1O`, the Ratio in the assay listed under Rattus norvegicus [1] came to 3.3. This molecule also showed a 25% effect concentration (EC25) in the assay listed under Rattus norvegicus [2] of 5.3 µM. In the assay filed under Rattus norvegicus [3], this molecule displayed an IC50 of 1.6 µM.

As to `CC1(C)Oc2ccc(C#N)cc2[C@@H](/N=C(\NC#N)Nc2ccc(C(F)(F)F)cc2)[C@@H]1O`, the Ratio in the assay listed under Rattus norvegicus [1] was 1.4.

`CC1(C)Oc2ccc(C#N)cc2[C@@H](/N=C(\NC#N)Nc2cccc(C(=O)O)c2)[C@@H]1O` gave an IC50 in the assay filed under Rattus norvegicus [3] greater than 100 µM.

For `CC1(C)Oc2ccc(C#N)cc2[C@@H](/N=C(\NC#N)Nc2ccccc2)[C@@H]1O` (stereo in doubt; 22), the Ratio in the assay filed under Rattus norvegicus [1] is recorded as 4.7. Also, in the assay listed under Rattus norvegicus [2], the EC25 came out at 6.1 µM.

`COC(=O)c1cccc(N/C(=N/[C@@H]2c3cc(C#N)ccc3OC(C)(C)[C@H]2O)NC#N)c1` returned an IC50 in the assay listed under Rattus norvegicus [3] of 4.1 µM.

In turn, `CSc1ccc(N/C(=N/[C@@H]2c3cc(C#N)ccc3OC(C)(C)[C@H]2O)NC#N)cc1` came in with an IC50 in the assay listed under Rattus norvegicus [3] of 6.3 µM.

`CC1(C)Oc2ccc(C#N)cc2[C@@H](/N=C(\NC#N)Nc2ccc(C(=O)O)cc2)[C@@H]1O` returned an IC50 in the assay listed under Rattus norvegicus [3] greater than 100 µM.

Consider `CC1(C)Oc2ccc(C#N)cc2[C@@H](/N=C(\NC#N)Nc2cccc(Cl)c2)[C@@H]1O`, for which the Ratio in the assay listed under Rattus norvegicus [1] was found to be 2.3. Also, the EC25 in the assay filed under Rattus norvegicus [2] amounted to 1.4 µM. Also, the IC50 in the assay filed under Rattus norvegicus [3] is 0.6 µM.

For `CC1(C)Oc2ccc(C#N)cc2[C@@H](/N=C(\NC#N)Nc2ccc(Cl)c(F)c2)[C@@H]1O`, the IC50 in the assay filed under Rattus norvegicus [3] came to 1.66 µM.

`CC1(C)Oc2ccc(C#N)cc2[C@@H](NC(=O)NCc2ccccc2)[C@@H]1O`: in the assay filed under Rattus norvegicus [2], the EC25 is greater than 30 µM. In the assay filed under Rattus norvegicus [3], this molecule registered an IC50 of 5.6 µM.

For `Cc1ccc(N/C(=N/[C@@H]2c3cc(C#N)ccc3OC(C)(C)[C@H]2O)NC#N)cc1C`, the Ratio in the assay listed under Rattus norvegicus [1] worked out at 0.49. Also, in the assay listed under Rattus norvegicus [2], the 25% effect concentration (EC25) amounted to 2.5 µM. The molecule further returned an IC50 in the assay listed under Rattus norvegicus [3] of 5.1 µM.

`COC(=O)c1cn([C@@H]2c3cc(C#N)ccc3OC(C)(C)[C@H]2O)c2ccccc12` registered an EC25 in the assay filed under Rattus norvegicus [2] of 3.2 µM.

As for `CC1(C)Oc2ccc(C#N)cc2[C@@H](NC(=O)Nc2cccnc2)[C@@H]1O`, in the assay filed under Rattus norvegicus [1], the Ratio was determined as 8.4. This molecule also displayed an EC25 in the assay listed under Rattus norvegicus [2] of 4.2 µM. The molecule also came in with an IC50 in the assay filed under Rattus norvegicus [3] of 0.5 µM.

Take `C/N=C(\NC#N)N[C@@H]1c2cc(C#N)ccc2OC(C)(C)[C@H]1O`: in the assay listed under Rattus norvegicus [1], the Ratio is 66.5. In the assay listed under Rattus norvegicus [2], this molecule registered an EC25 of 13.3 µM.

`CC1(C)Oc2ccc(C#N)cc2[C@@H](/N=C(\NC#N)Nc2cccc([N+](=O)[O-])c2)[C@@H]1O`: the Ratio in the assay filed under Rattus norvegicus [1] turned out to be 7.5. Besides, the EC25 in the assay filed under Rattus norvegicus [2] came out at 5 µM. Also, the IC50 in the assay listed under Rattus norvegicus [3] came out at 0.67 µM.

With `CC(=O)c1ccc(N/C(=N/[C@@H]2c3cc(C#N)ccc3OC(C)(C)[C@H]2O)NC#N)cc1`, the Ratio in the assay filed under Rattus norvegicus [1] worked out at 2.5. In addition, the EC25 in the assay filed under Rattus norvegicus [2] came to 52 µM. In addition, in the assay listed under Rattus norvegicus [3], 21 µM corresponded to half-maximal inhibition (IC50).

For the molecule `CC1(C)Oc2ccc(C#N)cc2[C@@H](NC(=O)Cc2ccccc2)[C@@H]1O`, the Ratio in the assay filed under Rattus norvegicus [1] is on record as 12.3. This molecule displayed an EC25 in the assay listed under Rattus norvegicus [2] of 22.2 µM. In the assay filed under Rattus norvegicus [3], half-maximal inhibition (IC50) was put at 1.8 µM.

`CC1(C)Oc2ccc(C#N)cc2[C@@H](/N=C(\NC#N)Oc2ccccc2)[C@@H]1O` yielded an EC25 in the assay listed under Rattus norvegicus [2] of 68.8 µM. In the assay filed under Rattus norvegicus [3], this molecule returned an IC50 greater than 100 µM.

In the assay listed under Rattus norvegicus [2], `Cc1cccc(N/C(=N/[C@@H]2c3cc(C#N)ccc3OC(C)(C)[C@H]2O)NC#N)c1` came in with an EC25 of 2.7 µM.

On to `CC1(C)Oc2ccc(C#N)cc2[C@@H](/N=C(\NC#N)Nc2ccc(Cl)cc2)[C@@H]1O`, for which, in the assay filed under Rattus norvegicus [1], the Ratio came to 1.4.

On to `Cc1ccc(N/C(=N/[C@@H]2c3cc(C#N)ccc3OC(C)(C)[C@H]2O)NC#N)cc1`, for which, in the assay listed under Rattus norvegicus [1], the Ratio worked out at 0.6. The molecule also registered an EC25 in the assay filed under Rattus norvegicus [2] of 1.6 µM. It took 2.7 µM to reach half-maximal inhibition in the assay listed under Rattus norvegicus [3] (IC50).

Turning to `COc1ccc(N/C(=N/[C@@H]2c3cc(C#N)ccc3OC(C)(C)[C@H]2O)NC#N)cc1`, the Ratio in the assay listed under Rattus norvegicus [1] was determined as 0.16. In addition, the EC25 in the assay filed under Rattus norvegicus [2] was determined as 5.3 µM. In the assay filed under Rattus norvegicus [3], this molecule displayed an IC50 of 32.5 µM.

In the case of `CC1(C)Oc2ccc(C#N)cc2[C@@H](N2CCCC2=O)[C@@H]1O` [CROMAKALIM], in the assay filed under Rattus norvegicus [1], the Ratio is on record as 278.1.

On to `CCC(C)(C)/N=C(\NC#N)N[C@@H]1c2cc(C#N)ccc2OC(C)(C)[C@H]1O`, for which the Ratio in the assay filed under Rattus norvegicus [1] was found to be 0.7.

For the molecule `CC(=O)c1cccc(N/C(=N/[C@@H]2c3cc(C#N)ccc3OC(C)(C)[C@H]2O)NC#N)c1`, in the assay listed under Rattus norvegicus [3], the midpoint of inhibition, the IC50, lay at 8.4 µM.

As for `CC1(C)Oc2ccc(C#N)cc2[C@@H](/N=C(\NC#N)Nc2ccc3c(c2)CCC3)[C@@H]1O`, the Ratio in the assay listed under Rattus norvegicus [1] stood at 0.08. In the assay listed under Rattus norvegicus [2], the EC25 was determined as 3.5 µM. Further, the 50% inhibitory concentration (IC50) in the assay listed under Rattus norvegicus [3] amounted to 41.3 µM.

Molecule `CC1(C)Oc2ccc(C#N)cc2[C@@H](/N=C(\NC#N)NCc2ccccc2)[C@@H]1O` showed an EC25 in the assay listed under Rattus norvegicus [2] greater than 30 µM. In the assay filed under Rattus norvegicus [3], this molecule yielded an IC50 of 2.4 µM.

`CC1(C)Oc2ccc(C#N)cc2[C@@H](n2cc(C#N)c3ccccc32)[C@@H]1O`: the Ratio in the assay listed under Rattus norvegicus [1] was found to be 11.5. This molecule had an EC25 in the assay filed under Rattus norvegicus [2] of 25.5 µM. Also, the IC50 in the assay filed under Rattus norvegicus [3] was determined as 2.2 µM.

As for `CSc1cccc(N/C(=N/[C@@H]2c3cc(C#N)ccc3OC(C)(C)[C@H]2O)NC#N)c1`, the Ratio in the assay filed under Rattus norvegicus [1] worked out at 5.6. Moreover, the EC25 in the assay listed under Rattus norvegicus [2] amounted to 8.2 µM. The molecule further registered an IC50 in the assay filed under Rattus norvegicus [3] of 1.4 µM.

For the molecule `CC1(C)Oc2ccc(C#N)cc2[C@@H](/N=C(\NC#N)Nc2ccc(Cl)c(Cl)c2)[C@@H]1O`, the Ratio in the assay filed under Rattus norvegicus [1] was found to be 2.8. The same molecule showed an EC25 in the assay filed under Rattus norvegicus [2] of 12.9 µM. This molecule also displayed a 50% inhibitory concentration (IC50) in the assay listed under Rattus norvegicus [3] of 4.6 µM.

As for `CC1(C)Oc2ccc(C#N)cc2[C@@H](/N=C(\NC#N)NNc2ccccc2)[C@@H]1O`, in the assay filed under Rattus norvegicus [3], half-maximal inhibition (IC50) was put at 3.5 µM. Moreover, in the assay filed under Rattus norvegicus [4], the Activity came out at 4%.

Turning to `CC1(C)Oc2ccc(C#N)cc2[C@@H](NC(=O)Nc2ccccn2)[C@@H]1O`, the Ratio in the assay filed under Rattus norvegicus [1] is reported as 5.9. Also, the EC25 in the assay filed under Rattus norvegicus [2] came out at 2.6 µM. The IC50 in the assay filed under Rattus norvegicus [3] came to 0.44 µM.

`CC1(C)Oc2ccc(C#N)cc2[C@@H](n2c(O)nc3ccccc32)[C@@H]1O` registered an EC25 in the assay listed under Rattus norvegicus [2] of 11.7 µM.

Take `CC1(C)Oc2ccc(C#N)cc2[C@@H](NC(=O)c2ccccc2)[C@@H]1O`: in the assay filed under Rattus norvegicus [1], the Ratio is listed as 393. The EC25 in the assay filed under Rattus norvegicus [2] worked out at 11.8 µM. The IC50 in the assay listed under Rattus norvegicus [3] amounted to 0.03 µM.

`COC(=O)c1cc2ccccc2n1[C@@H]1c2cc(C#N)ccc2OC(C)(C)[C@H]1O`: the EC25 in the assay listed under Rattus norvegicus [2] is 8.1 µM.

The molecule `COC(=O)c1ccc(N/C(=N/[C@@H]2c3cc(C#N)ccc3OC(C)(C)[C@H]2O)NC#N)cc1` displayed a half-maximal inhibitory concentration (IC50) in the assay filed under Rattus norvegicus [3] of 18.4 µM.

These data come from ChEMBL document CHEMBL1128515, “Cardioselective anti-ischemic ATP-sensitive potassium channel openers. 3. Structure-activity studies on benzopyranyl cyanoguanidines: modification of the cyanoguanidine portion” (J Med Chem, 1995).
